Screening data deposited in PubChem BioAssay by several laboratories.
Calpain2 inh = blocks pig calpain II enzyme activity; purified calpain II, fluorogenic peptide substrate, 30 min; 220,000 tested, 0.37% active; inhibition, % at 16 µM; AID 1236;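 active = inhibition above about 50%, limit read from the data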
Wee1 stabilizer = blocks degradation of human Wee1 kinase | P30291 | HeLa Luc-Wee1K328M stability, luciferase luminescence; 100% = proteasome inhibitor MG132 effect | reporter increase, % at 5 µM | 220,000 tested, 1.2% active | AID 1321;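 active = activation above the mean of all tested compounds plus 3 SD, set per screening run, cut at about 8.8% in these data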;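 also: cells exposed to compound for 20 h before luminescence read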
Mdm2 ligase inh = blocks human Mdm2 ubiquitin ligase activity. cell-based MDM2 ubiquitination luciferase reporter, 2 h; 0 = plate control, 100 = twice control, blank-subtracted. signal enhancement, % at 5 µM. 210,000 tested, 0.11% active;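 active = signal enhancement of 30% or more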;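 also: luminescence tracks abundance of the self-degrading MDM2-luciferase fusion protein; higher signal means inhibition of MDM2 E3 ligase activity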
Target sequence (Q00987 whole entry, looked up, the tested form may be a part): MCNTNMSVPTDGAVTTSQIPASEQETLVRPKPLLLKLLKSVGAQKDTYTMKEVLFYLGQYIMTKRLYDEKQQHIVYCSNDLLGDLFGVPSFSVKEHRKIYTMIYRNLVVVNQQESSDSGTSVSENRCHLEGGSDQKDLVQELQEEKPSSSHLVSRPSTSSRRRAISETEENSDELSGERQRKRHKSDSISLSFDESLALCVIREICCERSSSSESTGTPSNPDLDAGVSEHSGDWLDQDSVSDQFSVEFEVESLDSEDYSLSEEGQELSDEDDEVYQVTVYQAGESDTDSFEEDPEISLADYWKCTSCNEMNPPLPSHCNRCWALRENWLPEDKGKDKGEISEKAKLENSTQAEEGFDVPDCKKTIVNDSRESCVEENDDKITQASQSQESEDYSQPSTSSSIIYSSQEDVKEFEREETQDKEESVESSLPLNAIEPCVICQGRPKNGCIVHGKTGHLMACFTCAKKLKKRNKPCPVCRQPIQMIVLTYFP
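Assay system: stable mammalian line carrying autodegrading MDM2–luciferase fusion reporter; Input: 2000 cells in each well; Compound dosing: single-point 5 µM; Schedule: 2 h compound exposure at 37 °C; Signal: SteadyLite luciferase luminescence after 15 min room-temperature reagent incubation; Evaluation: % luminescence enhancement versus blank-corrected plate control mean; Benchmarks: plate controls and plate blanks.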
Pf gametocyte = P. falciparum stage V gametocyte viability inhibition | 150,000 tested, 0.065% active | AID 743093 | P. falciparum stage V gametocytes, ATP luminescence, 24 h | inhibition, % at 10.9 µM;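 active = inhibition above the mean plus 3 SD of compounds within the control limits, set per campaign, cut at about 38% in these data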
Hsp70 activator = Hsp70 transcriptional activation, primary screen | HeLa Hsp70 promoter luciferase reporter, luminescence; scaled: vehicle 0, proteasome-inhibitor control 100% | activation, % at 10 µM | 200,000 tested, 0.04% active;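 active = activation above the mean across all tested compounds plus 3 SD, cutoff set per campaign, cut at about 5.5% in these data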
Wee1 stab conf = human Wee1 degradation inhibition, confirmation; 1,100 tested, 4% active; shares compounds with Wee1 stabilizer; activation, % at 5 µM; AID 1410; HeLa Luc-Wee1K328M degradation, luminescence; vehicle 0%, proteasome-blocked wells 100%; in the data active = activation above about 8.9%
Numbers stand for hits; i = inactive; nt = not tested or not shown. In the library only some 1.5% were active in any assay of this set; here they are far more common.

SMILES	Calpain2 inh	Wee1 stabilizer	Mdm2 ligase inh	Pf gametocyte	Hsp70 activator	Wee1 stab conf
O=C(CN(Cc1ccc(F)cc1)C(=O)C1CSC(=O)C1)NC1CCCCC1 (stereo not given)	i	i	i	nt	i	nt
O=C(NCCc1ccccc1)c1c(F)c(F)c(F)c(F)c1F	i	24	i	i	i	i
COc1ccc(C(C(=O)Nc2ccc(C(C)C)cc2)N(Cc2ccco2)C(=O)CC2NC(=O)NC2=O)cc1 (stereo not given)	i	16	i	i	i	i
O=C(Nc1ccccn1)c1csc2c1CCCC2	i	18	i	i	i	i
Cc1c(NC(=S)NC(=O)C(C)(C)C)cccc1[N+](=O)[O-]	i	i	i	i	i	nt
CC1(C)CC(=O)C(C(c2ccncc2)C2C(=O)CC(C)(C)CC2=O)C(=O)C1	nt	13.4	nt	nt	i	i
COc1ccc(-c2cn(Cc3ccc(C(N)=O)cc3)c(CCN)n2)cc1	nt	nt	nt	i	nt	nt
Cc1cccc(OCC(=O)O/N=C(\N)c2ccccn2)c1C	i	11.2	i	nt	i	i
Cc1c(O)nc(SC2CC(=O)N(c3cc(Cl)cc(Cl)c3)C2=O)[nH]c1=O (stereo not given)	nt	nt	nt	i	nt	nt
COc1ccc(-n2ncc3c(NCc4cccs4)ncnc32)cc1	i	i	i	i	i	nt
O=C(c1cccs1)N(C(=O)c1cccs1)c1ccc(Br)cn1	i	i	i	i	i	nt
CCOc1ccc(-c2c(C)sc3nc[nH]c(=O)c23)cc1	nt	nt	nt	i	nt	nt
CC1(C)Oc2ccc(NC(=O)c3ccco3)cc2O1	i	12.9	i	nt	i	i
CCCn1nnc(NC(=O)/C=C/c2ccccc2)n1	i	i	i	i	i	nt
COC(=O)c1cccc(NC(=O)CCc2cc(OC)c(OC)c(OC)c2)c1	i	i	i	i	i	nt
CCC(=O)Nc1ccc(NC(=O)c2ccccc2)nc1	i	i	i	nt	i	nt
O=C(CCc1nc2ccccc2c(=O)[nH]1)Nc1ccc(N2CCCCC2)cc1	i	11.2	i	i	i	i
CC(=O)Nc1ccc(NC(=O)CCc2nc3ccccc3c(=O)[nH]2)cc1	i	i	i	nt	i	nt
Cc1ccc(-c2[nH]ncc2/C=N/n2c(COc3ccccc3)nc3ccccc3c2=O)cc1	i	i	i	i	i	nt
Cc1cccc(OCCCC(=O)NC2CCCCC2)c1	nt	nt	nt	i	nt	nt
O=S1(=O)CCOC[C@H](c2ccccc2)N1Cc1cccc(Cl)c1	nt	nt	nt	i	nt	nt
CC(C)CCN1CCN(Cc2cccn2-c2nccs2)CC1CCO (stereo not given)	i	i	i	i	i	nt
O=C(COc1ccccc1[N+](=O)[O-])NNC(=O)Nc1cccc2ccccc12	i	16.0	i	i	i	i
CCCCOc1ccc(CN(CCO)CCO)cc1[N+](=O)[O-]	i	i	i	i	i	nt
CC(C)NC(=O)c1ccccc1NC(=O)C(C)Oc1ccccc1 (stereo not given)	i	i	i	i	i	nt
SMILES	Calpain2 inh	Wee1 stabilizer	Mdm2 ligase inh	Pf gametocyte	Hsp70 activator	Wee1 stab conf
COC(=O)c1ccccc1NC(=O)C(C)Oc1ccccc1 (stereo not given)	i	17	i	nt	i	i
COc1cccc(C(=O)NC(=S)NCc2ccco2)c1	i	14	i	nt	i	i
COc1ccc(OCC(O)Cn2c(=N)n(CCN3CCCCC3)c3ccccc32)cc1 (stereo not given)	i	14.3	i	nt	i	i
Cc1ccc(S(=O)(=O)CCC(=O)OCC(=O)NC(N)=O)cc1	i	13.6	i	i	nt	i
CCN(CCC(=O)Nc1cc([N+](=O)[O-])ccc1OC)Cc1ccccc1	i	13	i	i	i	i
COc1ccc(CNC(=O)C(C)N2C(=O)COc3ccc(C)cc32)c(OC)c1 (stereo not given)	i	i	nt	i	nt	nt
CCN(CC)c1ccc(NC(=O)COc2ccccc2C#N)cc1S(=O)(=O)Nc1ccc(OC)cc1	i	i	i	i	i	nt
CS(=O)(=O)Nc1ccc(C(=O)Nc2ccc(S(=O)(=O)N3CCCC3)cc2)cc1	i	13	i	i	i	i
CN(C)c1ccc(C2N(C(=O)N3CCOCC3)CCN2S(=O)(=O)c2ccccc2)cc1 (stereo not given)	i	i	i	i	i	nt
CCOc1ccccc1NC(=S)NCc1ccco1	i	12	i	i	i	i
O=C(CNC(=O)c1cccc(F)c1)OCC(=O)N1CCCCC1	i	15	i	i	i	i
O=C(O)C1CC(=O)N(CCc2ccccc2)C1 (stereo not given)	i	i	i	nt	i	nt
COc1ccc(C)cc1S(=O)(=O)NC1CC1	nt	nt	nt	i	nt	nt
